Assay results gathered from unrelated publications.
Each line is one published result; the experiments were not run side by side.
Cell line: NCI-H1975
Effect on: cell growth or viability

SMILES	technique	tested at	time	quantity	result
COc1ccc2/c(=N/c3ccccc3NC(=O)[C@H](C)N)cc(-c3ccc4c(c3)OCCO4)oc2c1	CCK-8	1 µM		inhibition	5.17%
CCCn1cnc2ccc(-c3ccc(NC(=O)CC4CC4)nc3)cc2c1=O	CCK-8		72 h	IC50	3.48 µM
CC(C)(C)[C@H](N)C(=O)Nc1ccccc1/N=c1\cc(-c2ccc3c(c2)OCCO3)oc2cc(F)ccc12	CCK-8	1 µM		inhibition	-7.44%
COc1ccc(NC(=O)Nc2nc3cc(-c4ccc5ncn(CCN(C)C)c(=O)c5c4)ccc3s2)cc1	MTT		72 h	IC50	> 20 µM
CCCn1cnc2ccc(-c3ccc(NC(=O)c4ccccc4)nc3)cc2c1=O	CCK-8		72 h	IC50	0.095 µM
N[C@@H](CO)C(=O)Nc1ccccc1/N=c1\cc(-c2ccc3c(c2)OCO3)oc2ccccc12	CCK-8	1 µM		inhibition	-1.95%
Cc1ccc(NC(=O)Nc2nc3cc(-c4ccc5ncn(Cc6ccccc6)c(=O)c5c4)ccc3s2)cc1	MTT		72 h	IC50	> 20 µM
CCCCC(=O)Nc1ccc(-c2ccc3ncn(CC4CCC4)c(=O)c3c2)cn1	CCK-8		72 h	IC50	1.4 µM
COc1cccc(NC(=O)Nc2nc3cc(-c4ccc5ncn(CCN(C)C)c(=O)c5c4)ccc3s2)c1	MTT		72 h	IC50	> 20 µM
C#Cc1cccc(Nc2ncnc3cc(OCCOC)c(OCCOC)cc23)c1	MTT		72 h	IC50	5.72 µM
